According to ChEMBL document CHEMBL1136986, “Identification of anxiolytic/nonsedative agents among indol-3-ylglyoxylamides acting as functionally selective agonists at the gamma-aminobutyric acid-A (GABAA) alpha2 benzodiazepine receptor” (J Med Chem, 2009):
Calls of active or inactive are those of the source. The rule behind the calls is not given here.

Experiments:
[1] = molecular target: Gamma-aminobutyric acid receptor subunit alpha-2 (Rattus norvegicus, UniProt P18508+P23576+P63138); assay: Displacement of [3H]flumazenil from rat GABA-A alpha-2-beta-2-gamma-2 receptor expressed in HEK293 cells; format: cell-based
Sequence of Gamma-aminobutyric acid receptor subunit alpha-2 (P23576 whole entry, one chain of several): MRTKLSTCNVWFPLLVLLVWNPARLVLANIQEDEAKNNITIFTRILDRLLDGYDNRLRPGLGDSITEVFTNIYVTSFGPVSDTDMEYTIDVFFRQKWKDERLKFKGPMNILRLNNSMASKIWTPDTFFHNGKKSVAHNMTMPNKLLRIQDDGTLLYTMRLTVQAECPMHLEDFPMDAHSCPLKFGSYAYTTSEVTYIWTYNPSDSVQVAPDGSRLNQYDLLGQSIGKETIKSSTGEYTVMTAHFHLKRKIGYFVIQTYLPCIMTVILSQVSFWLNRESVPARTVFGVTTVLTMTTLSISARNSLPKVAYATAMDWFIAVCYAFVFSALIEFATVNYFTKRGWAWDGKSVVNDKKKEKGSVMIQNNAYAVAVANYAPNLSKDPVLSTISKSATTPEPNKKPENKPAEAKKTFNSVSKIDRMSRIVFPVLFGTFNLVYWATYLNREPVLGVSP
In short: (§1)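 HEK293 membranes expressing rat α1β2γ2, α2β2γ2 or α5β3γ2, made in 10 mM potassium phosphate pH 7.4 (48000g, 4 °C) and resuspended with 100 mM KCl. Ki is mean ± SEM of three determinations in triplicate.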

[2] = molecular target: Gamma-aminobutyric acid receptor subunit alpha-2 (Rattus norvegicus) (UniProt P23576); assay: Agonist activity at rat GABA-A alpha-2-beta-2-gamma-2 receptor expressed in HEK293 cells assessed as increase in 36Cl- influx; format: functional, cell-based
Sequence of Gamma-aminobutyric acid receptor subunit alpha-2 (Rattus norvegicus) (P23576 whole entry): as the sequence (P23576 whole entry, one chain of several) above
In short: (§2)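 36Cl- uptake in HEK293 cells stably expressing rat α1β2γ2 or α2β2γ2, grown 3 days on polylysine-coated coverslips. Cells washed in HEPES/NaCl buffer pH 7.4, then dipped at room temperature into 36Cl- (2 µCi/mL) with drug, with or without GABA at EC20. Influx stopped after 8 s in ice-cold buffer with 0.1 mM picrotoxin. Result is % increase of EC20 GABA response, ≥5 independent experiments.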

[3] = molecular target: GABA-A receptor; alpha-1/beta-2/gamma-2 (Rattus norvegicus, UniProt P18508+P62813+P63138); assay: Displacement of [3H]flumazenil from rat GABA-A alpha-1-beta-2-gamma-2 receptor expressed in HEK293 cells; format: cell-based; in short: as §1
Sequence of GABA-A receptor; alpha-1/beta-2/gamma-2 (P18508 whole entry): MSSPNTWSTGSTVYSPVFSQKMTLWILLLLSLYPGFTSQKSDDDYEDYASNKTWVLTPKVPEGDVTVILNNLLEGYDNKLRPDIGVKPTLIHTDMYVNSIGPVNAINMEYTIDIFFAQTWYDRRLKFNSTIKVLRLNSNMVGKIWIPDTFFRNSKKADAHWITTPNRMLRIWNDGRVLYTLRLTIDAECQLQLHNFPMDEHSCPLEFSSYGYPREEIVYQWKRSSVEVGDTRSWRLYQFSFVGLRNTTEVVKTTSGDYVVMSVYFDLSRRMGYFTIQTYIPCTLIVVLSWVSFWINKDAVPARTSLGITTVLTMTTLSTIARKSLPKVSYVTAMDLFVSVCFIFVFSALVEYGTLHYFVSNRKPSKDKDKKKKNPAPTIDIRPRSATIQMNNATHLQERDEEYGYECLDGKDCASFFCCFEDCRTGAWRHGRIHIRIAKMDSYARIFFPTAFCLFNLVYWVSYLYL
Sequence of GABA-A receptor; alpha-1/beta-2/gamma-2 (P62813 whole entry): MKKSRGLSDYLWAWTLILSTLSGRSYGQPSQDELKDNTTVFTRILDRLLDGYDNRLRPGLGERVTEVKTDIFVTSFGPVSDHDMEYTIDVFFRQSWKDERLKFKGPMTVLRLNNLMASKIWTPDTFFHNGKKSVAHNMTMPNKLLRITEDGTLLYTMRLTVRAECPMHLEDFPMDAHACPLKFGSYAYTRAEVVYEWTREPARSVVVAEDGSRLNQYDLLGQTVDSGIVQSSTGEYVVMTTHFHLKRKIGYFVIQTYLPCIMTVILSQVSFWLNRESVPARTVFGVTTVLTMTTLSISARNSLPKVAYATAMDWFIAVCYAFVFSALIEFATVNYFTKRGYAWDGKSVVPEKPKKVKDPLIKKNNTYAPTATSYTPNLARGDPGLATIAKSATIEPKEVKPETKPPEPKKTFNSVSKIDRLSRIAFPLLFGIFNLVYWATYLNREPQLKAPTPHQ
Sequence of GABA-A receptor; alpha-1/beta-2/gamma-2 (P63138 whole entry): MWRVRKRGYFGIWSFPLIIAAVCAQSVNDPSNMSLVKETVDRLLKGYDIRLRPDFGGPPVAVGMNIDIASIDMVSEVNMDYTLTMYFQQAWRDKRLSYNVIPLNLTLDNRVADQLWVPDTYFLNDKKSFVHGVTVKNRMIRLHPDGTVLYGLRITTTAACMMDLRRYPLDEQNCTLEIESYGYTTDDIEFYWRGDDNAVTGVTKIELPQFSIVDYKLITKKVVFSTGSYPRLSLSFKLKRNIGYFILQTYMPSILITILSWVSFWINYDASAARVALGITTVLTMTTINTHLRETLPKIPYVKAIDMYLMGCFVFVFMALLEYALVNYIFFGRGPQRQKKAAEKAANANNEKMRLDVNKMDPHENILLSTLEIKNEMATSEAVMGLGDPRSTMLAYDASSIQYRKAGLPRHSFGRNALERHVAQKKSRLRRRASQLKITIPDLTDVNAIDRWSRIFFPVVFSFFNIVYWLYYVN

Mus musculus [4] = assay: Anxiolytic effect in CD1 mouse assessed as increase in number of transfers from lit to the dark area at 20 mg/kg, ip by light/dark box test; format: functional, organism-based; set-up: dose 20 mg/kg
In short: (§3)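 Male CD-1 mice (35-40 g), acclimatized 4 weeks to a reversed light cycle. […] Testing started 1 h later, with mouse placed in the lit chamber for a 5 min videotaped session.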

[5] = molecular target: GABA-A receptor; alpha-1/beta-2/gamma-2 (Rattus norvegicus) (UniProt P18508+P62813+P63138); assay: Agonist activity at rat GABA-A alpha-1-beta-2-gamma-2 receptor expressed in HEK293 cells assessed as increase in 36Cl- influx; format: functional, cell-based; in short: as §2
[6] = molecular target: GABA A receptor alpha-5/beta-3/gamma-2 (Rattus norvegicus, UniProt P18508+P19969+P63079); assay: Displacement of [3H]flumazenil from rat GABA-A alpha-5-beta-3-gamma-2 receptor expressed in HEK293 cells; format: cell-based; in short: as §1
Sequence of GABA A receptor alpha-5/beta-3/gamma-2 (P18508 whole entry): as the sequence (P18508 whole entry) above
Sequence of GABA A receptor alpha-5/beta-3/gamma-2 (P19969 whole entry): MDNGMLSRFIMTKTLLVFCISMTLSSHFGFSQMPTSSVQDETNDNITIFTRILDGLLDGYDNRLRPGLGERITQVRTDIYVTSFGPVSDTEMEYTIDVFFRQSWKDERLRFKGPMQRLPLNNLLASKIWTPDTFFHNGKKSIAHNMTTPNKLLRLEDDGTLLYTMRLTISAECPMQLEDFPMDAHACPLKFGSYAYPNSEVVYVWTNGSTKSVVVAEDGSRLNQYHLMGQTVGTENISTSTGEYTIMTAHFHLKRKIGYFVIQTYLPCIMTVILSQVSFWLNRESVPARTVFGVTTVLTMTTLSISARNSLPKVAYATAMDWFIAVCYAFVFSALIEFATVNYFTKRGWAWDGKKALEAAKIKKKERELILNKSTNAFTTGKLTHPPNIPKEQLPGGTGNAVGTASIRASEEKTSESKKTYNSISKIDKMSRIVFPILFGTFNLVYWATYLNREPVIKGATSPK
Sequence of GABA A receptor alpha-5/beta-3/gamma-2 (P63079 whole entry): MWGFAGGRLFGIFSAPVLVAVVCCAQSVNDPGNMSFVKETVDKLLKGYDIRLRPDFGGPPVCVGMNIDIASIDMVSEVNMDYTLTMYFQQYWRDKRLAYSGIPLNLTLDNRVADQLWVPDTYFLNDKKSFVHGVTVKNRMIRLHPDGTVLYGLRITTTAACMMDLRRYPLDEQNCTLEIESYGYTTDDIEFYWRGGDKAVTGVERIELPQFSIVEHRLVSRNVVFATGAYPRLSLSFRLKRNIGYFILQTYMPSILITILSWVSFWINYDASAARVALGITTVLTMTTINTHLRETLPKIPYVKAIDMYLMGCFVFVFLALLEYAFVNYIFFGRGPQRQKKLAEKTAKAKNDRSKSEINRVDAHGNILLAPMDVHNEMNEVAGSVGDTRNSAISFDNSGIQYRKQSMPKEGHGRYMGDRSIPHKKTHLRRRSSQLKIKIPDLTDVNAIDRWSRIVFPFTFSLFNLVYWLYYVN

Mus musculus [7] = assay: Anxiolytic effect in CD1 mouse assessed as increase in time spent in white compartment at 20 mg/kg, ip by light/dark box test; format: functional, organism-based; set-up: dose 20 mg/kg; in short: as §3
Mus musculus [8] = assay: Toxicity in CD1 mouse assessed as sedative effect at 20 mg/kg, ip by light/dark box test; format: organism-based; set-up: dose 20 mg/kg, route intraperitoneal; settings: in vivo; in short: as §3
[9] = Displacement of [3H]flumazenil from Benzodiazepine receptor in bovine cerebral cortex membrane; format: cell membranes, Bos taurus
Bos taurus = species: Bos taurus; assay: Displacement of [3H]flumazenil from Benzodiazepine receptor in bovine cerebral cortex membrane at 10 uM; format: cell membranes
[10] = molecular target: GABA A receptor alpha-5/beta-3/gamma-2 (Rattus norvegicus) (UniProt P18508+P19969+P63079); assay: Displacement of [3H]flumazenil from rat GABA-A alpha-5-beta-3-gamma-2 receptor expressed in HEK293 cells at 10 uM; format: cell-based
In short: (§4)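 HEK293 membranes expressing rat α2β2γ2 or α5β3γ2 incubated with [3H]flumazenil 1-2 nM for 1 h at 4 °C, in 10 mM potassium phosphate pH 7.4 with 100 mM KCl. Compound tested at 10 µM.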

[11] = molecular target: Gamma-aminobutyric acid receptor subunit alpha-2 (Rattus norvegicus) (UniProt P23576); assay: Displacement of [3H]flumazenil from rat GABA-A alpha-2-beta-2-gamma-2 receptor expressed in HEK293 cells at 10 uM; format: cell-based; in short: as §4
Mus musculus [12] = assay: Anxiolytic effect in CD1 mouse assessed as increase in time spent in white compartment at 1.25 mg/kg, ip by light/dark box test; format: functional, organism-based; set-up: dose 1.25 mg/kg
In short: (§5)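 Male CD-1 albino mice (35-40 g), acclimatized 4 weeks to reversed 12 h light cycle, dosed ip in 1% carboxymethylcellulose vehicle; 1 h later placed in centre of lit chamber of light/dark box for 5 min, videotaped. Scored time in white compartment, lit/dark transfers, and rearings plus line crossings (activity) expressed per TW; n = 4-6, mean ± SEM versus vehicle.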

Mus musculus [13] = assay: Toxicity in CD1 mouse assessed as sedative effect at 1.25 mg/kg, ip by light/dark box test; format: organism-based; set-up: dose 1.25 mg/kg, route intraperitoneal; settings: in vivo; in short: as §5
Mus musculus [14] = assay: Anxiolytic effect in CD1 mouse assessed as increase in number of transfers from lit to the dark area at 1.25 mg/kg, ip by light/dark box test; format: functional, organism-based; set-up: dose 1.25 mg/kg; in short: as §5

| SMILES | Ki [1] [nM] | Ki [3] [nM] | Ki [9] [nM] | also measured |
| --- | --- | --- | --- | --- |
| O=C(NCc1ccc(F)cc1)C(=O)c1c[nH]c2ccccc12 | 118 | 245 | 52 | Activity [2]: 85%; Activity (Mus musculus [4]): Active; Activity [5]: 11%; Ki [6]: 163 nM; Activity (Mus musculus [7]): Active; Activity (Mus musculus [8]): Non-toxic |
| O=C(N[C@@H]1CCc2ccccc21)C(=O)c1c[nH]c2ccc([N+](=O)[O-])cc12 | 85 |  | 28 | Activity [2]: 48%; Activity (Mus musculus [4]): inactive; Activity [5]: 1%; Activity (Mus musculus [7]): inactive |
| O=C(NC1CCc2cc([N+](=O)[O-])ccc21)C(=O)c1c[nH]c2ccccc12 (racemic) |  |  |  | inhibition (Bos taurus): 47% |
| O=C(NCc1ccccc1)C(=O)c1c[nH]c2ccccc12 |  |  | 120 |  |
| O=C(N[C@@H]1CCc2ccccc21)C(=O)c1c[nH]c2ccccc12 | 3100 |  | 675 |  |
| O=C(NCc1ccc([N+](=O)[O-])cc1)C(=O)c1c[nH]c2ccc([N+](=O)[O-])cc12 | 2980 | 293 | 620 | Ki [6]: 2220 nM |
| Cc1ccc(-c2nc3ccc(C)cn3c2CC(=O)N(C)C)cc1 [ZOLPIDEM] |  |  | 51 |  |
| COc1ccc(CNC(=O)C(=O)c2c[nH]c3ccccc23)cc1 | 1950 | 195 | 163 | inhibition [10]: 30% |
| C[C@@H](NC(=O)C(=O)c1c[nH]c2ccccc12)c1ccccc1 | 1550 |  | 1310 |  |
| O=C(NCc1ccc(F)cc1)C(=O)c1c[nH]c2ccc([N+](=O)[O-])cc12 |  |  |  | inhibition (Bos taurus): 24% |
| COc1ccc2c(c1)CCC2NC(=O)C(=O)c1c[nH]c2ccc([N+](=O)[O-])cc12 (racemic) | 231 | 28 | 13 | Ki [6]: 252 nM |
| O=C(NC1CCc2cc([N+](=O)[O-])ccc21)C(=O)c1c[nH]c2ccc([N+](=O)[O-])cc12 (racemic) | 513 | 200 | 178 | Ki [6]: 749 nM |
| O=C(NC1CCc2cc(F)ccc21)C(=O)c1c[nH]c2ccc([N+](=O)[O-])cc12 (racemic) | 810 | 195 | 300 | Ki [6]: 1420 nM |
| Cc1ccc2c(c1)CCC2NC(=O)C(=O)c1c[nH]c2ccccc12 (racemic) |  |  |  | inhibition (Bos taurus): 15% |
| C[C@@H](NC(=O)C(=O)c1c[nH]c2ccc([N+](=O)[O-])cc12)c1ccccc1 | 121 |  | 17 | Activity [2]: 79%; Activity (Mus musculus [4]): Active; Activity [5]: 35%; Activity (Mus musculus [7]): Active; Activity (Mus musculus [8]): Non-toxic |
| COc1ccc2c(c1)CCC2NC(=O)C(=O)c1c[nH]c2ccccc12 (racemic) | 690 | 246 | 636 | inhibition [10]: 28% |
| O=C(NC1CCc2cc(F)ccc21)C(=O)c1c[nH]c2ccccc12 (racemic) |  | 2050 | 2160 | inhibition [11]: 29%; inhibition [10]: 44% |
| Cc1ccc2c(c1)CCC2NC(=O)C(=O)c1c[nH]c2ccc([N+](=O)[O-])cc12 (racemic) |  |  |  | inhibition (Bos taurus): 2% |
| COc1ccc(CNC(=O)C(=O)c2c[nH]c3ccc([N+](=O)[O-])cc23)cc1 | 1650 |  | 53 |  |
| O=C(NCc1ccc([N+](=O)[O-])cc1)C(=O)c1c[nH]c2ccccc12 | 210 |  | 21 |  |
| CN1C(=O)CN=C(c2ccccc2)c2cc(Cl)ccc21 [DIAZEPAM] |  |  | 10 | Activity [2]: 81%; Activity (Mus musculus [12]): Active; Activity (Mus musculus [13]): Non-toxic; Activity (Mus musculus [14]): Active |
| O=C(NCc1ccccc1)C(=O)c1c[nH]c2ccc([N+](=O)[O-])cc12 |  |  | 117 |  |
